These results are taken from ChEMBL document CHEMBL2311392, “Differential interactions of rifabutin with human and bacterial membranes: implication for its therapeutic and toxic effects” (J Med Chem, 2013).

The structures appear in SMILES notation.

The nature of data set [1]: Drug localization in DPH probe-labeled DMPC liposomes at 37 +/- 0.1 degC by fluorescence quenching. It is filed as physicochemical. The method, boiled down:
(§1)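 LUVs (100 nm extrusion) of DMPC or DMPG at 500 μM total lipid in HEPES 0.01 M, I = 0.1 M (NaCl), pH 7.4, labelled with DPH or DPH-PA (probe:lipid 1:300). Drug (0–27 μM) incubated 30 min at 37.0 °C in the dark. Steady-state intensity (ex 357/360, em 427/430 nm) and lifetime read, corrected for quencher absorbance. Membrane drug concentration taken from Kp. Stern–Volmer constants obtained at 37.0 and 42.0 °C.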

Data set [2] can be described thus: Drug localization in DPH probe-labeled DMPG liposomes at 37 +/- 0.1 degC by fluorescence quenching. It is filed as physicochemical. The method, boiled down: as §1
Data set [3] is described as follows: Drug localization in DPH-PA probe-labeled DMPG liposomes at 42 +/- 0.1 degC by fluorescence quenching. It is filed as physicochemical. The method, boiled down: as §1
The nature of data set [4]: Drug localization in DPH-PA probe-labeled DMPG liposomes at 37 +/- 0.1 degC by fluorescence quenching. It is filed as physicochemical. The method, boiled down:
as §1

Data set [5] has as its system Lipid bilayer. Description: Binding affinity to DPH probe-labeled DMPG liposomes assessed as main phase transition temperature at 30 uM by steady-state fluorescence anisotrope (reference value: 24.1 +/- 0.5 degC).
Data set [6] is described as follows: Drug localization in DPH-PA probe-labeled DMPC liposomes at 37 +/- 0.1 degC by fluorescence quenching. It is filed as physicochemical. The method, boiled down: as §1
Data set [7] concerns Lipid bilayer. The experiment in a line: Binding affinity to DPH probe-labeled DMPC liposomes assessed as binding constant by fluorescence quenching assay. The method, boiled down: as §1
Data set [8] has as its system Lipid bilayer. Description: Binding affinity to DPH-PA probe-labeled DMPC liposomes assessed as binding constant by fluorescence quenching assay. The method, boiled down:
as §1

The test system of data set [9] is Lipid bilayer. Description: Binding affinity to DPH-PA probe-labeled DMPG liposomes assessed as binding constant by fluorescence quenching assay. The method, boiled down: as §1
Data set [10] has as its system Lipid bilayer. Description: Binding affinity to DPH probe-labeled DMPG liposomes assessed as binding constant by fluorescence quenching assay. The method, boiled down:
as §1

Data set [11] is described as follows: Drug localization in DPH-PA probe-labeled DMPC liposomes at 42 +/- 0.1 degC by fluorescence quenching. It is filed as physicochemical. The method, boiled down:
as §1

A short description of data set [12]: Drug localization in DPH probe-labeled DMPG liposomes at 42 +/- 0.1 degC by fluorescence quenching. It counts as physicochemical. The method, boiled down:
as §1

Data set [13] concerns Lipid bilayer. The experiment in a line: Binding affinity to DPH-PA probe-labeled DMPG liposomes assessed as main phase transition temperature at 30 uM by steady-state fluorescence anisotrope (reference value: 23.9 +/- 0.3 degC). To be noted: Microsome.
Data set [14] can be described thus: Drug localization in DPH probe-labeled DMPC liposomes at 42 +/- 0.1 degC by fluorescence quenching. It counts as physicochemical. The method, boiled down: as §1
The test system of data set [15] is Lipid bilayer. The experiment in a line: Binding affinity to DPH probe-labeled DMPC liposomes assessed as main phase transition temperature at 30 uM by steady-state fluorescence anisotrope (reference value: 24.4 +/- 0.2 degC).
The subject of data set [16] is Lipid bilayer. Description: Binding affinity to DPH-PA probe-labeled DMPC liposomes assessed as main phase transition temperature at 30 uM by steady-state fluorescence anisotrope (reference value: 24.6 +/- 0.3 degC). The note with it: Microsome.

Regarding `CO[C@H]1/C=C/O[C@@]2(C)Oc3c(C)c(O)c4c(c3C2=O)C2=NC3(CCN(CC(C)C)CC3)NC2=C(NC(=O)/C(C)=C\C=C\[C@H](C)[C@H](O)[C@@H](C)[C@@H](O)[C@@H](C)[C@H](OC(C)=O)[C@@H]1C)C4=O` [RIFABUTIN], the KSV in data set [1] turned out to be 216 M⁻¹; in data set [2] it was 167 M⁻¹; in data set [3], 121 M⁻¹; in data set [4] it was 181 M⁻¹; in [6], 165 M⁻¹; in [11], 76 M⁻¹. The KSV in data set [12] was 132 M⁻¹; in data set [14], 156 M⁻¹. Moreover, the Tm in [5] amounted to 24.4 °C; in data set [13] it was 24.2 °C; in data set [15], 24.5 °C; in [16], 24.5 °C. Besides, the Kq in [7] stood at 2.7e+10 M⁻¹ s⁻¹; in data set [8], 2.9e+10 M⁻¹ s⁻¹; in data set [9], 2.6e+10 M⁻¹ s⁻¹; in [10] it was 1.9e+10 M⁻¹ s⁻¹.
